Measured values published in ChEMBL document CHEMBL3352483, “Synthesis, structure-activity relationships and biological evaluation of barbigerone analogues as anti-proliferative and anti-angiogenesis agents” (Bioorg Med Chem Lett, 2014).

What was measured:
Format in all cases: functional, cell-based
[1] = Antiproliferative activity against human HCT116 cells after 24 hrs by MTT assay; details: HCT-116, 24 h
Procedure, shortened: (§1)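 MTT proliferation assay on HUVECs and on HepG2, A375, U251, B16 and HCT116 cells. Results reported as IC50.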

U-251 = test: Antiproliferative activity against human U251 cells after 24 hrs by MTT assay; details: U-251, 24 h; procedure, shortened: as §1
HUVEC = test: Antiproliferative activity against HUVEC after 24 hrs by MTT assay; details: Homo sapiens; procedure, shortened: as §1
A-375 = test: Antiproliferative activity against human A375 cells after 24 hrs by MTT assay; details: A-375, 24 h; procedure, shortened: as §1
B16 = test: Antiproliferative activity against mouse B16 cells after 24 hrs by MTT assay; details: B16, 24 h; procedure, shortened: as §1
HepG2 = test: Antiproliferative activity against human HepG2 cells after 24 hrs by MTT assay; details: HepG2, 24 h; procedure, shortened: as §1

Row | SMILES | IC50 [1] | IC50 (U-251) | IC50 (HUVEC) | IC50 (A-375) | IC50 (B16) | IC50 (HepG2)
1 | CC(=O)c1ccc(-c2coc3c4c(ccc3c2=O)OC(C)(C)C=C4)cc1 | > 10 µM | > 10 µM | > 10 µM | > 10 µM | > 10 µM | > 10 µM
2 | CC1(C)C=Cc2c(ccc3c(=O)c(-c4ccc(C(F)(F)F)cc4)coc23)O1 | 7 µM | 5.85 µM | > 10 µM | 7.25 µM | 1.91 µM | > 10 µM
3 | CC1(C)C=Cc2c(ccc3c(=O)c(-c4cccc(C=O)c4)coc23)O1 | > 10 µM | > 10 µM | > 10 µM | > 10 µM | > 10 µM | > 10 µM
4 | COc1cc(OC)c(-c2coc3cc(OCc4ccccc4C(F)(F)F)ccc3c2=O)cc1OC | 4.76 µM | > 10 µM | > 10 µM | > 10 µM | 8.55 µM | 6.55 µM
5 | COc1cc(OC)c(-c2coc3cc(OCc4ccc(C(F)(F)F)cc4)ccc3c2=O)cc1OC | 2.44 µM | 3.75 µM | > 10 µM | 2.28 µM | 5.4 µM | 0.89 µM
6 | COc1cc(OC)c(-c2coc3cc(OCc4ccccc4)ccc3c2=O)cc1OC | 2.28 µM | 6.75 µM | 9.75 µM | 1.64 µM | 2.33 µM | 1.32 µM
7 | COc1cc(OC)cc(-c2coc3c4c(ccc3c2=O)OC(C)(C)C=C4)c1 | > 10 µM | > 10 µM | > 10 µM | > 10 µM | > 10 µM | > 10 µM
8 | COc1cccc(-c2coc3c4c(ccc3c2=O)OC(C)(C)C=C4)c1F | > 10 µM | > 10 µM | > 10 µM | > 10 µM | > 10 µM | > 10 µM
9 | COc1cc(OC)c(-c2coc3cc(OCc4cccc(C(F)(F)F)c4)ccc3c2=O)cc1OC | 3.4 µM | > 10 µM | > 10 µM | 1.14 µM | > 10 µM | 0.61 µM
10 | COc1cccc(C(=O)Oc2ccc3c(=O)c(-c4cc(OC)c(OC)cc4OC)coc3c2)c1 | > 10 µM | > 10 µM | > 10 µM | > 10 µM | > 10 µM | > 10 µM
11 | COc1cc(OC)c(-c2coc3cc(OCc4ccc(F)cc4)ccc3c2=O)cc1OC | 0.95 µM | 3.2 µM | > 10 µM | 1.72 µM | 1.12 µM | 1 µM
12 | COc1cc(OC)c(-c2coc3cc(OCc4cccc(Cl)c4)ccc3c2=O)cc1OC | 1.33 µM | > 10 µM | > 10 µM | 0.98 µM | 2.28 µM | 0.75 µM
13 | COc1ccccc1-c1coc2c3c(ccc2c1=O)OC(C)(C)C=C3 | > 10 µM | > 10 µM | > 10 µM | > 10 µM | > 10 µM | > 10 µM
14 | CC1(C)C=Cc2c(ccc3c(=O)c(-c4ccc5c(c4)OCO5)coc23)O1 | > 10 µM | > 10 µM | > 10 µM | > 10 µM | > 10 µM | > 10 µM
15 | CC1(C)C=Cc2c(ccc3c(=O)c(-c4ccc(C(F)(F)F)cc4Cl)coc23)O1 | 3.8 µM | 2.5 µM | > 10 µM | 8.9 µM | 3.55 µM | > 10 µM
16 | COc1cc(OC)c(-c2coc3cc(OCc4ccccc4C#N)ccc3c2=O)cc1OC | > 10 µM | 0.98 µM | > 10 µM | 0.99 µM | 2.14 µM | > 10 µM
17 | COc1ccc(OC)c(-c2coc3c4c(ccc3c2=O)OC(C)(C)C=C4)c1 | > 10 µM | > 10 µM | > 10 µM | > 10 µM | > 10 µM | > 10 µM
18 | COc1cc(OC)c(-c2coc3cc(OCc4ccccc4C)ccc3c2=O)cc1OC | 2.9 µM | 2 µM | 4.83 µM | 1.36 µM | 2.15 µM | 1.86 µM
19 | COc1cc(-c2coc3c4c(ccc3c2=O)OC(C)(C)C=C4)cc(OC)c1OC | > 10 µM | > 10 µM | > 10 µM | > 10 µM | > 10 µM | > 10 µM
20 | CC1(C)C=Cc2c(ccc3c(=O)c(-c4ccc5c(c4)OCCO5)coc23)O1 | > 10 µM | > 10 µM | > 10 µM | > 10 µM | > 10 µM | > 10 µM
21 | C=CCOc1ccc2c(=O)c(-c3cc(OC)c(OC)cc3OC)coc2c1 | 6.6 µM | 5.9 µM | > 10 µM | 4.75 µM | 5.1 µM | 3.45 µM
22 | COc1ccc(-c2coc3c4c(ccc3c2=O)OC(C)(C)C=C4)cc1OC | > 10 µM | > 10 µM | > 10 µM | > 10 µM | > 10 µM | > 10 µM

Row | SMILES | IC50 [1] | IC50 (U-251) | IC50 (HUVEC) | IC50 (A-375) | IC50 (B16) | IC50 (HepG2)
23 | COc1cc(OC)c(-c2coc3cc(OCc4cccc(F)c4)ccc3c2=O)cc1OC | 4.92 µM | 3.51 µM | 5.3 µM | 1.3 µM | 2.44 µM | 1.23 µM
24 | CCOc1ccc(-c2coc3c4c(ccc3c2=O)OC(C)(C)C=C4)cc1 | > 10 µM | > 10 µM | > 10 µM | > 10 µM | > 10 µM | > 10 µM
25 | COc1cc(OC)c(-c2coc3cc(OCc4ccc(C#N)cc4)ccc3c2=O)cc1OC | 4.22 µM | 6.18 µM | – | 1.55 µM | 7 µM | 4.23 µM
26 | CC1(C)C=Cc2c(ccc3c(=O)c(-c4ccc(C#N)cc4)coc23)O1 | > 10 µM | > 10 µM | > 10 µM | > 10 µM | > 10 µM | > 10 µM
27 | CC1(C)C=Cc2c(ccc3c(=O)c(-c4ccc(O)cc4)coc23)O1 | > 10 µM | > 10 µM | > 10 µM | > 10 µM | > 10 µM | > 10 µM
28 | COc1cc(OC)c(-c2coc3cc(OCc4ccccc4Cl)ccc3c2=O)cc1OC | 2.45 µM | > 10 µM | > 10 µM | 2.02 µM | 4.18 µM | 1.69 µM
29 | COc1cccc(-c2coc3c4c(ccc3c2=O)OC(C)(C)C=C4)c1 | > 10 µM | > 10 µM | > 10 µM | > 10 µM | > 10 µM | > 10 µM
30 | COc1cc(OC)c(-c2coc3cc(OCc4ccc([N+](=O)[O-])cc4)ccc3c2=O)cc1OC | > 10 µM | 9.4 µM | > 10 µM | > 10 µM | > 10 µM | 2.5 µM
31 | COc1cc(OC)c(-c2coc3cc(OCc4ccccc4F)ccc3c2=O)cc1OC | 2.9 µM | 2.89 µM | 4.3 µM | 2.1 µM | 1.61 µM | 1.28 µM
32 | CC1(C)C=Cc2c(ccc3c(=O)c(-c4cccc(C(F)(F)F)c4)coc23)O1 | > 10 µM | > 10 µM | > 10 µM | > 10 µM | > 10 µM | > 10 µM
33 | C#CCOc1ccc2c(=O)c(-c3cc(OC)c(OC)cc3OC)coc2c1 | 8.05 µM | 6.45 µM | > 10 µM | 3.68 µM | 4.5 µM | 4.95 µM
34 | COc1ccc2c(=O)c(-c3cc(OC)c(OC)cc3OC)coc2c1 | 9.17 µM | 9.4 µM | > 10 µM | 2.64 µM | 5.2 µM | 2.04 µM
35 | CCOc1ccccc1-c1coc2c3c(ccc2c1=O)OC(C)(C)C=C3 | > 10 µM | > 10 µM | > 10 µM | > 10 µM | > 10 µM | > 10 µM
36 | COc1cc(OC)c(-c2coc3cc(OCc4ccc(Br)cc4)ccc3c2=O)cc1OC | 1.98 µM | – | > 10 µM | 1 µM | 1.18 µM | 1.05 µM
37 | COc1cc(OC)c(-c2coc3cc(OC(=O)Cc4cccc(C(F)(F)F)c4)ccc3c2=O)cc1OC | > 10 µM | > 10 µM | > 10 µM | > 10 µM | > 10 µM | > 10 µM
38 | COc1ccc(-c2coc3c4c(ccc3c2=O)OC(C)(C)C=C4)cc1 | > 10 µM | > 10 µM | > 10 µM | > 10 µM | > 10 µM | > 10 µM
39 | COc1cc(OC)c(-c2coc3cc(OCCN4CCOCC4)ccc3c2=O)cc1OC | > 10 µM | > 10 µM | > 10 µM | > 10 µM | > 10 µM | > 10 µM
40 | COc1cc(OC)c(-c2coc3cc(OCc4cccc(Br)c4)ccc3c2=O)cc1OC | 1.2 µM | > 10 µM | > 10 µM | 1.12 µM | 4.4 µM | 0.87 µM
41 | COc1ccc(-c2coc3c4c(ccc3c2=O)OC(C)(C)C=C4)c(OC)c1OC | > 10 µM | > 10 µM | > 10 µM | > 10 µM | > 10 µM | > 10 µM
42 | COc1cc(OC)c(-c2coc3cc(OCc4ccc(Cl)cc4)ccc3c2=O)cc1OC | 4.45 µM | 0.47 µM | 4.4 µM | 1.02 µM | 2.4 µM | 0.94 µM
43 | COc1ccc(-c2coc3c4c(ccc3c2=O)OC(C)(C)C=C4)c(OC)c1 | > 10 µM | > 10 µM | > 10 µM | > 10 µM | > 10 µM | > 10 µM
44 | COc1cc(OC)c(-c2coc3cc(OCc4ccccc4Br)ccc3c2=O)cc1OC | 4.55 µM | > 10 µM | > 10 µM | 2.85 µM | 8.9 µM | 2.18 µM
